Screening data from PubChem.
H9c2 TAG inh: inhibitors of triacylglycerol accumulation, primary screen, cell-based, uHTS, fluorescence, H9c2. H9c2 cells, Nile Red lipid (TAG) fluorescence; cells loaded with 200 µM oleic acid. inhibition, % at 12.5 µM. 230,000 compounds, 0.66% hits. AID 651582, 2012;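 active = pattern-corrected inhibition of lipid staining of at least 50% with the nuclear-stain viability signal not falling by more than 50%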
AHR act: AHR activators, primary screen, cell-based, luminescence, luciferase reporter, human; AHR-responsive luciferase reporter cells; activation, % at 5 µM; 320,000 compounds, 2.5% hits; AID 2796, 2010; in the data active = activation above about 47%
Target sequence (P35869 whole entry, looked up): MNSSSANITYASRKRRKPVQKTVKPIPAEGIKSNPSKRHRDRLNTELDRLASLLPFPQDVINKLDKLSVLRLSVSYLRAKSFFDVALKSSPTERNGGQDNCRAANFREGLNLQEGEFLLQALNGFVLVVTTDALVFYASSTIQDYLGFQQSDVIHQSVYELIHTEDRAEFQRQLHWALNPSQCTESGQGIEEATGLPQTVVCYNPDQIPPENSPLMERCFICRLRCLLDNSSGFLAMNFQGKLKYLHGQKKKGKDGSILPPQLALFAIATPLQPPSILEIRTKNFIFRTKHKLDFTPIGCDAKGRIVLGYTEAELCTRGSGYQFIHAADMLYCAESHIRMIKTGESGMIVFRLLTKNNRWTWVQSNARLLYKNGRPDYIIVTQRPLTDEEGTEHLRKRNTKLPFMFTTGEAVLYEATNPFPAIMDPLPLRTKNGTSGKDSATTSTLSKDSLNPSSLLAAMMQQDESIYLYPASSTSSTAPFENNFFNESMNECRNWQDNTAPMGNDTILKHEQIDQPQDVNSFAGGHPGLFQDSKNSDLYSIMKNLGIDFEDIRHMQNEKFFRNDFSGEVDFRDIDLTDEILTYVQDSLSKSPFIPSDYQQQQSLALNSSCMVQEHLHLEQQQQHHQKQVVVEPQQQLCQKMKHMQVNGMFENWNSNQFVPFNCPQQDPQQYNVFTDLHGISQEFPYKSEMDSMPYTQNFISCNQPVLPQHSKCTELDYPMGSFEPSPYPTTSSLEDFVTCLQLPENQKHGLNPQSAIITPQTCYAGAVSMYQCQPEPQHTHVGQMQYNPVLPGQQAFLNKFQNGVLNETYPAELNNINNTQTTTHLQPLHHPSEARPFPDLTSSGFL
Efflux pump inh: inhibitors of Candida efflux pumps in yeast, primary screen, S. cerevisiae, Nile Red, multiplex | S. cerevisiae Candida pump triplex | inhibition, % at 10 µM | 330,000 compounds, 0.44% hits;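 active = plate passing quality check with inhibition over a set limit, or well fluorescence over plate mean plus 4 SD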;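 note: Nile Red retained in pooled yeast measured as flow cytometry median fluorescence; higher means more Nile Red kept so more efflux inhibition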
SMARCA2 act: SMARCA2 (BRM) function activators, primary screen, cell-based, luminescence, high throughput | MG213 cells, MMTV-luciferase reporter, dexamethasone, overnight | 370,000 compounds, 1% hits | AID 652017, 2013 | activation, % at 9.1 µM; in the data active = activation above about 7.8%
TbMetRS inhib: T. brucei MetRS inhibitors, primary screen, biochemical, luminescence | inhibition, % at 11.9 µM | purified T. brucei MetRS, ATP depletion, Kinase-Glo luminescence | 360,000 compounds, 0.4% hits | AID 624268, 2012 | methionyl-tRNA synthetase (Trypanosoma brucei brucei);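 active = inhibition above a per-plate cutoff of the control wells' mean inhibition plus 3 SD, cut at about 5.5% in these data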
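Dosing: 11.9 µM single point; system: parasite MetRS enzyme; technique: luminescence of leftover ATP; times: 15 min enzyme-compound preincubation, 2 h reaction, 10 min detection, 25 °C; replicates: each compound tested once; read-out basis: percent inhibition relative to median high and low control wells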
AHR act cf: AHR activators, confirmation, cell-based, luminescence, luciferase reporter, human; 2,300 compounds, 87% hits; activation, % at 9 µM; human cells, AHR-responsive luciferase reporter; shares compounds with AHR act; in the data active = activation above about 49%;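 note: HepG2 hepatoma cells carrying a DRE-driven firefly luciferase reporter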
PXR counter: human PXR activators, counter-screen for AHR activator project, cell-based, luciferase luminescence; activation, % at 11.6 µM; shares compounds with AHR act; AID 434939, 2010; 2,300 compounds, 88% hits; cell-based PXR reporter; in the data active = activation above about 11%;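 note: human hepatoma DPX-2 cells expressing full-length human PXR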
Large screens that a line does not name were inactive (follow-up assays come after a bar, where shown). An excerpt weighted towards active compounds, which were near 4.1% of everything screened.

COc1ccc(C)cc1N/C(N)=N/c1nc(C)cc(C)n1	AHR act 81 (no result: H9c2 TAG inh) | AHR act cf 59
Cc1cccc(NC(=S)Nc2cccc(C(F)(F)F)c2)n1	AHR act 104 (no result: H9c2 TAG inh) | AHR act cf 125 | PXR counter 23
O=C1CCCc2nc3c(cc21)C(O)Oc1c-3ccc2ccccc12 (stereo unspecified)	AHR act 148 | AHR act cf inactive | PXR counter 45
CC(=O)Oc1cc(C)c(Cl)c2c(OC(C)=O)cc(C(C)=O)c(O)c12	none (no result: H9c2 TAG inh, AHR act, Efflux pump inh, TbMetRS inhib)
Cc1ccccc1CN1CCCCC(NC(=O)C2CCCCC2)C1=O (stereo unspecified)	none (no result: H9c2 TAG inh, AHR act, Efflux pump inh, TbMetRS inhib)
COc1ccc(C(C(=O)NC(C)(C)C)N(Cc2ccco2)C(=O)CCC(=O)Nc2ccccn2)cc1 (stereo unspecified)	none (no result: H9c2 TAG inh)
Cc1ccc(NCc2ccccc2OCc2ccccc2F)cc1	AHR act 106 | AHR act cf 82 | PXR counter 36
COc1ccc(OC)c(S(=O)(=O)N2CCCC(C(=O)N3CCN(Cc4ccccc4)CC3)C2)c1 (stereo unspecified)	none (no result: H9c2 TAG inh, AHR act, Efflux pump inh, TbMetRS inhib)
COc1ccc(-c2ccc(-c3noc(-c4ccccc4F)n3)c(OC)n2)cc1	none (no result: H9c2 TAG inh, AHR act, Efflux pump inh)
CCN(CC)C(=O)CC[C@H]1CC[C@]2(CCCN(S(C)(=O)=O)C2)O1	none (no result: H9c2 TAG inh, AHR act, Efflux pump inh, TbMetRS inhib)
COc1ccc(N=CC2=C(O)CC(c3ccccc3)CC2=O)c(OC)c1 (stereo unspecified)	AHR act 116.4 (no result: H9c2 TAG inh) | AHR act cf 104.4 | PXR counter 20.5
CCCCNC(=O)c1sc2ncnc(N3CCc4ccccc4C3)c2c1C	AHR act 98.6 (no result: H9c2 TAG inh) | AHR act cf 101.7 | PXR counter 23.5
Nc1c(Cl)c(Cl)nc(C(=O)N/N=C/c2ccco2)c1Cl	AHR act 53.4
COC(=O)C1CN(Cc2cn(Cc3ccc(Cl)cc3)nn2)CCS(=O)(=O)N1Cc1ccc(Cl)cc1 (stereo unspecified)	none (no result: H9c2 TAG inh, AHR act, Efflux pump inh, TbMetRS inhib)
c1cc2c3c(cccc3c1)C(N1CCCCCC1)=N2	none
Cc1[nH]c2ccccc2c1C(=O)COc1ccccc1	AHR act 135 | AHR act cf 128 | PXR counter 30
CC(=O)c1cccc(NC(=O)c2ccc([N+](=O)[O-])o2)c1	none
Cc1ccc(O)c(-c2cc(-c3ccccc3F)[nH]n2)c1	none
Cc1ccc(-c2cc(-c3ccccc3C)[nH]n2)c(O)c1	AHR act 102 | AHR act cf 136 | PXR counter 18
O=C(Nc1ccc(F)cc1)OCCCN1C(=O)CCC12CCCCC2	none (no result: H9c2 TAG inh, AHR act, Efflux pump inh, TbMetRS inhib)
O=C(NC1CCCC1)N1CCC(c2nc3ccc(Cl)cc3[nH]2)CC1	none (no result: H9c2 TAG inh, AHR act, Efflux pump inh, TbMetRS inhib)
CCOC(=O)c1c(Nc2ccc(Cl)cc2)sc(/C=C2\C=Nc3ccccc32)c1O	none
CC/C(Cc1ccccc1)=N\NC(=O)c1cc(C)oc1C	none (no result: H9c2 TAG inh)
O=c1[nH]c(CSc2ccccn2)nc2c1cnn2-c1ccccc1	AHR act 97.3 | AHR act cf 71.2 | PXR counter 33.5
CCCn1c(NC(=O)c2ccccc2)nc2ccccc21	none
O=[N+]([O-])c1ccc(N/N=C\c2ccccc2OCc2ccccc2)cc1	AHR act 84.7 (no result: H9c2 TAG inh) | AHR act cf 61.9 | PXR counter 46.3
COc1ccc(OC)c(NC(=O)c2cccnc2)c1	none
COc1cc(-c2csc(NC3CCCCC3)n2)cc(OC)c1OC	AHR act 81 (no result: H9c2 TAG inh) | AHR act cf 50 | PXR counter 37
COc1ccccc1C(=O)O/N=C(\N)c1ccccn1	none
Cc1cc(C(F)(F)F)n2nc(-c3sccc3-n3cccc3)cc2n1	AHR act 103 (no result: H9c2 TAG inh) | AHR act cf 113 | PXR counter 44
Cc1ccc(-c2csc(Nc3ccccn3)n2)cc1	none
O=C(c1cc(F)ccc1F)N1CCCC(c2nc(-c3cccs3)no2)C1 (stereo unspecified)	none (no result: H9c2 TAG inh, AHR act, Efflux pump inh, TbMetRS inhib)
Cc1cc2nc(C)n3c4ccccc4nc3n2n1	AHR act 84.7 | AHR act cf 126.7 | PXR counter 12.7
Cc1cccn2c(NC(=O)c3cccs3)c(-c3ccccc3)nc12	SMARCA2 act 7.9 (no result: H9c2 TAG inh)
CCOc1ccc(NC(=O)Nc2cccc(C)n2)cc1	AHR act 80 (no result: H9c2 TAG inh) | AHR act cf 71 | PXR counter 18
Cc1ccc(-c2cc(NC(=O)Cc3c(C)[nH]c4ccccc34)ccc2Nc2cccnc2)cc1	none (no result: H9c2 TAG inh, AHR act, Efflux pump inh, TbMetRS inhib)
Nc1c(N=Nc2ccccc2F)c(=O)[nH]n1-c1ccccc1	none
Cn1ccnc1SCC(=O)Nc1cccc2ccccc12	none (no result: H9c2 TAG inh)
O=C(NCCN1C(=O)C2C3C=CC(C3)C2C1=O)c1cc(Cl)cc(Cl)c1 (stereo unspecified)	none (no result: H9c2 TAG inh, AHR act, Efflux pump inh, TbMetRS inhib)
CCOC(=O)COc1ccc(Oc2nc(C)cc(OC)n2)nn1	SMARCA2 act 7.8 (no result: H9c2 TAG inh)
COc1ccc(-n2nc3cc(N)c(Br)cc3n2)cc1	AHR act 98 | AHR act cf 124 | PXR counter 30
Cc1cc(/C=C2\NC(=S)NC2=O)c(C)n1-c1cccnc1	AHR act 99.8 | AHR act cf 59.2 | PXR counter 32.8
Nc1nc(-c2ccccc2)cc(-c2ccccc2O)n1	AHR act 82 (no result: H9c2 TAG inh) | AHR act cf 174 | PXR counter 22
Cc1ccc(NC(=O)c2ccc(S(=O)(=O)N3CCOCC3)cc2)cc1	none (no result: H9c2 TAG inh)
CCOc1ccc(OCC)c(NC(=O)c2[nH]c(C)c(C(C)=O)c2C)c1	AHR act 80 | AHR act cf 95 | PXR counter 19
COc1cccc(/C=N/Nc2nc(-c3cccnc3)nc3ccccc23)c1	AHR act 93 | AHR act cf 54 | PXR counter 18
CCn1c(SCC(=O)NCC2CCCO2)nc2c([nH]c3ccccc32)c1=O (stereo unspecified)	AHR act 80 | AHR act cf 88 | PXR counter 80
Cc1[nH]nc2c1C(c1ccoc1)C(C#N)=C(N)O2 (stereo unspecified)	none
CN(C)c1ccc(Nc2nc(-c3cccnc3)cs2)cc1	AHR act 89.6 | AHR act cf 62.5 | PXR counter 27.2
COc1ccc(NC(=O)c2cccc3ccccc23)cc1OC	none (no result: AHR act, Efflux pump inh)
CN(Cc1ccccc1F)C(=O)C1CCCN(c2ncccn2)C1 (stereo unspecified)	none (no result: H9c2 TAG inh, AHR act, Efflux pump inh, TbMetRS inhib)
